Converted amounts (≈) assume the structure as drawn.
Columns and labels:
Histone deacetylase 4 [1] = biological target: T1, Histone deacetylase 4 (Homo sapiens, UniProt P56524); assay: Inhibition of Class 2A HDAC4 in human Jurkat E6.1 cells using Boc-Lys-(TFA)-AMC as substrate by fluorogenic assay; format: cell-based
How it was run: (§1)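 Whole-cell assay in Jurkat E6.1 cells with artificial fluorogenic substrates: Boc-Lys-(TFA)-AMC for class IIa/HDAC8 activity, which in this line is mostly HDAC4, and Boc-Lys-(Ac)-AMC for class I/IIb activity. IC50 given as the geometric mean of three experiments.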

[2] = Intrinsic Clearance in mouse liver microsomes; format: ADME, Microsome; conditions: read-out: CLH
[3] = Inhibition of Class 1/2b HDAC in human Jurkat E6.1 cells using Boc-Lys-(Ac)-AMC as substrate by fluorogenic assay; format: cell-based; how it was run: as §1
Histone deacetylase 4 [4] = biological target: T1, Histone deacetylase 4; assay: Inhibition of HDAC4 (unknown origin) using Boc Lys(TFA) as substrate by fluorogenic assay
How it was run: (§2)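 Biochemical HDAC isoform assay with the artificial fluorogenic substrate Boc-Lys-(TFA)-AMC, which is specific to class IIa enzymes and HDAC8. IC50 taken as the geometric mean of three experiments.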

[5] = Selectivity index, ratio of IC50 for Class 1/2b HDAC in human Jurkat E6.1 cells using Boc-Lys-(Ac)-AMC as substrate to IC50 for Class 2A HDAC4 in human Jurkat E6.1 cells using Boc-Lys-(TFA)-AMC as substrate by fluorogenic assay
How it was run: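 Human Jurkat E6.1 cells were assayed with two fluorogenic substrates. Boc-Lys-(TFA)-AMC reports class IIa activity, mostly HDAC4 in this line, and Boc-Lys-(Ac)-AMC reports class I/IIb activity. IC50s are geometric means of three experiments.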

[6] = Efflux ratio of permeability from basolateral to apical over apical to basolateral side in dog MDCK-MDR1 cells relative to wild type MDCK cells; format: ADME, cell-based, Canis lupus familiaris
[7] = Kinetic solubility of the compound; format: physicochemical; conditions: read-out: Kinetic_solubility
[8] = Apparent permeability of the compound in dog MDCK-MDR1 cells; format: ADME, cell-based, Canis lupus familiaris
Histone deacetylase 2 = Histone deacetylase 2 (Homo sapiens, UniProt Q92769); assay: Inhibition of HDAC2 (unknown origin) using Ac-Arg-Gly-Lys(Ac) as substrate by fluorogenic assay
[9] = Chemical stability of the compound in DMSO-d6 measured for 9 days at room temperature by 1H-NMR spectroscopy; format: physicochemical; conditions: 216 h; time 9 day
Histone deacetylase 1 = Histone deacetylase 1 (Homo sapiens, UniProt Q13547); assay: Inhibition of HDAC1 (unknown origin) using Ac-Arg-Gly-Lys(Ac) as substrate by fluorogenic assay
Histone deacetylase 8 = biological target: T2, Histone deacetylase 8 (Homo sapiens, UniProt Q9BY41); assay: Inhibition of HDAC8 (unknown origin) using Boc-Lys(TFA) as substrate by fluorogenic assay; how it was run: as §2
T2 sequence (Q9BY41 whole entry): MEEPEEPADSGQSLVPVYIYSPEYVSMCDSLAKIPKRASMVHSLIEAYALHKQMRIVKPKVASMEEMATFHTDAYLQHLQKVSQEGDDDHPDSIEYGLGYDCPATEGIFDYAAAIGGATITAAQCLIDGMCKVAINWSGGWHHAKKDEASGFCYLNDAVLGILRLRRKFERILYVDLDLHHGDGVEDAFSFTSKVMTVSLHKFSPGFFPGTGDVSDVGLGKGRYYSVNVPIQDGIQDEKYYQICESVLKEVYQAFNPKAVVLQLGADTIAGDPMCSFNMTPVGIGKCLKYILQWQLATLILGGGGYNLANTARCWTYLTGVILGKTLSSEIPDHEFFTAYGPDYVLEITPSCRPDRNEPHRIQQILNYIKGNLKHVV

[10] = biological target: T3, Protein deacetylase HDAC6 (Homo sapiens, UniProt Q9UBN7); assay: Inhibition of HDAC6 (unknown origin) expressed in human HEK-Freestyle cells using Boc-Lys(Ac) as substrate by fluorogenic assay; format: cell-based
T3 sequence (Q9UBN7 whole entry): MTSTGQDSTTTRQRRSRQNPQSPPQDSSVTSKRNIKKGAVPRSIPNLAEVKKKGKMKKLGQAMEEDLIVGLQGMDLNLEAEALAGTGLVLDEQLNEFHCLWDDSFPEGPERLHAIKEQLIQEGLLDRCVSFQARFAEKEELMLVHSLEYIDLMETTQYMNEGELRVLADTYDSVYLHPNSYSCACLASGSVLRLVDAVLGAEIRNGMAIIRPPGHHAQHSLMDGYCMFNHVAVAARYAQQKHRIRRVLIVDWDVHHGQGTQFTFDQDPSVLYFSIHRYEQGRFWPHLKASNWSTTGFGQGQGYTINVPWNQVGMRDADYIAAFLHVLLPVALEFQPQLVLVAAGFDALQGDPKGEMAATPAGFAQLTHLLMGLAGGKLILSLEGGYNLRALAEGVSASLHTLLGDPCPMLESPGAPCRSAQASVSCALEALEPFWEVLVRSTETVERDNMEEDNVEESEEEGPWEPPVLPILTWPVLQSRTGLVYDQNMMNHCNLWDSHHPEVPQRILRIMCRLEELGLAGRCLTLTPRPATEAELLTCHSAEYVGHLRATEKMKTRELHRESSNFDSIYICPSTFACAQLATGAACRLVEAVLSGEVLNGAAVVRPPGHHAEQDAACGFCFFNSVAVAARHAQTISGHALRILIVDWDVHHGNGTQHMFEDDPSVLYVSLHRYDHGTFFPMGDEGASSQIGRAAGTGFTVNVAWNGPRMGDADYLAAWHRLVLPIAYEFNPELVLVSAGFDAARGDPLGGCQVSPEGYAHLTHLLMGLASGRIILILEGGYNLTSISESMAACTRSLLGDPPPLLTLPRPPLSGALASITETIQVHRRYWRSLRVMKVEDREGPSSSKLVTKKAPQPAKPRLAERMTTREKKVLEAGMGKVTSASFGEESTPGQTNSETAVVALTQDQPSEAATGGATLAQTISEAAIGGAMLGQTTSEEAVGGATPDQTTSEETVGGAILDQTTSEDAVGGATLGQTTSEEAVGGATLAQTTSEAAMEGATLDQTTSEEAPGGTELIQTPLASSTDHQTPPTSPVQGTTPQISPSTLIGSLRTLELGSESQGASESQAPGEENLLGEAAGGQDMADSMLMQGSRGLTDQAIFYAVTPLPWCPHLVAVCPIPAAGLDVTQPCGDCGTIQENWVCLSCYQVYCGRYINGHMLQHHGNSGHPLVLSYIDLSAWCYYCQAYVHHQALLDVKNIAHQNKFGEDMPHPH
How it was run: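 HDAC6 was supplied as lysate of HEK cells overexpressing the enzyme. Activity was read with the class I/IIb-specific fluorogenic substrate Boc-Lys-(Ac)-AMC. IC50 is the geometric mean of three experiments.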

[11] = biological target: Histone deacetylase 3/Nuclear receptor corepressor 1 (HDAC3/NCoR1) (Homo sapiens); assay: Inhibition of HDAC3/NCOR1 (unknown origin) using Boc-Lys(Ac) as substrate by fluorogenic assay
Histone deacetylase 5 = Histone deacetylase 5 (Homo sapiens, UniProt Q9UQL6); assay: Inhibition of HDAC5 (unknown origin) using Boc Lys(TFA) as substrate by fluorogenic assay; how it was run: as §2
Histone deacetylase 9 = Histone deacetylase 9 (Homo sapiens, UniProt Q9UKV0); assay: Inhibition of HDAC9 (unknown origin) using Boc Lys(TFA) as substrate by fluorogenic assay; how it was run: as §2
Sequence of Histone deacetylase 9 (Q9UKV0 whole entry): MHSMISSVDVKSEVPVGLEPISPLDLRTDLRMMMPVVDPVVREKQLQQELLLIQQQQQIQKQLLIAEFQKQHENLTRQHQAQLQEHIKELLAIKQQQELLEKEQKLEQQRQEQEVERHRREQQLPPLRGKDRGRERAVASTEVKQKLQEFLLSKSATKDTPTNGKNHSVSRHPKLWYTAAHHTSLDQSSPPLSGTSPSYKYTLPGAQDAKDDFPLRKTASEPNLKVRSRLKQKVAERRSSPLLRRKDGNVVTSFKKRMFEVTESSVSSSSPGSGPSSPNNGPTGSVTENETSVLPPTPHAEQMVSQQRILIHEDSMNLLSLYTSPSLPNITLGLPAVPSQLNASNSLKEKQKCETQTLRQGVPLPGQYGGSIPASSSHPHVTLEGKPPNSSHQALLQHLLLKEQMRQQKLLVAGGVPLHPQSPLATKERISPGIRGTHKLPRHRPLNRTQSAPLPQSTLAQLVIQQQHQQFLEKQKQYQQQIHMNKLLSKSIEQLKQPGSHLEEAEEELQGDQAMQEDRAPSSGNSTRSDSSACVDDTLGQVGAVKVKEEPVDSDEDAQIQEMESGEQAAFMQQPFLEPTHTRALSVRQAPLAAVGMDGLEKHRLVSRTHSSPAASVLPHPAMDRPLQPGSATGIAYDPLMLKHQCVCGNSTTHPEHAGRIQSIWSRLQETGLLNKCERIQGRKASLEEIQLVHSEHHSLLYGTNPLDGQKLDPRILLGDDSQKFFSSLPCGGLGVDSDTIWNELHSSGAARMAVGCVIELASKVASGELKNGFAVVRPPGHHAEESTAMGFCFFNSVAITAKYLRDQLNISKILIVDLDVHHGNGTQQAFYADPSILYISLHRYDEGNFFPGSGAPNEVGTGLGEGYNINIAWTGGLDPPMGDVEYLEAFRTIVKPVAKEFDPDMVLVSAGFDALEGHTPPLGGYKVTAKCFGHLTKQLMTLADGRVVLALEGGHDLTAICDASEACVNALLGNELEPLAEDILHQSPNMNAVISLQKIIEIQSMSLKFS

T1 sequence (P56524 whole entry): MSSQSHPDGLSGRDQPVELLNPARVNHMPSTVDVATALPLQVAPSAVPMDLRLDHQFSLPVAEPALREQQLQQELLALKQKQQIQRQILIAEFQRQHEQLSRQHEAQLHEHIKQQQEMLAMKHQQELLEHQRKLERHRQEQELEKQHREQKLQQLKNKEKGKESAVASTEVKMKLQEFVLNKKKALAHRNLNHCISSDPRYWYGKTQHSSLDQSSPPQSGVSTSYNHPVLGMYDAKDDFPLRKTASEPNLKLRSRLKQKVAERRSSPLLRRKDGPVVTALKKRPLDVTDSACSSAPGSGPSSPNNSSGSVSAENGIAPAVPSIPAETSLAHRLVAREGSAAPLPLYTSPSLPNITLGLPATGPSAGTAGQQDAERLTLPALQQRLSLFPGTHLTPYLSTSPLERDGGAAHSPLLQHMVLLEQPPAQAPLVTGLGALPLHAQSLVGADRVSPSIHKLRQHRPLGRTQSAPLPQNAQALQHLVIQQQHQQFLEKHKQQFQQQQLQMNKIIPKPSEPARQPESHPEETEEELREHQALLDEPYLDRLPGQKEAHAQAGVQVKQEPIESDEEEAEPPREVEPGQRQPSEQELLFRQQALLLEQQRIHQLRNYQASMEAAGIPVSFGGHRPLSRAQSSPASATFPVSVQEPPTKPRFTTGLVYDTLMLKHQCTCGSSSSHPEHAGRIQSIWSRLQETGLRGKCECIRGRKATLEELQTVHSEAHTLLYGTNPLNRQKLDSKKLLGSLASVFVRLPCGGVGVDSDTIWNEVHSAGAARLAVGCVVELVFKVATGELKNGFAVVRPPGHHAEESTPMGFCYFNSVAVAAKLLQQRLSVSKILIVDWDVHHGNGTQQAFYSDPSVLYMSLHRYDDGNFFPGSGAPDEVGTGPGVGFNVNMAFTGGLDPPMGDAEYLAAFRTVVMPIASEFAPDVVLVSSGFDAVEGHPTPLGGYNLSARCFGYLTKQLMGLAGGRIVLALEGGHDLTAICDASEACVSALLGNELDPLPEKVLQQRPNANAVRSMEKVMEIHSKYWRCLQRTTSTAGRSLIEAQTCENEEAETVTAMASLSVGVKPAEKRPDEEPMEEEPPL
Sequence of Histone deacetylase 2 (Q92769 whole entry): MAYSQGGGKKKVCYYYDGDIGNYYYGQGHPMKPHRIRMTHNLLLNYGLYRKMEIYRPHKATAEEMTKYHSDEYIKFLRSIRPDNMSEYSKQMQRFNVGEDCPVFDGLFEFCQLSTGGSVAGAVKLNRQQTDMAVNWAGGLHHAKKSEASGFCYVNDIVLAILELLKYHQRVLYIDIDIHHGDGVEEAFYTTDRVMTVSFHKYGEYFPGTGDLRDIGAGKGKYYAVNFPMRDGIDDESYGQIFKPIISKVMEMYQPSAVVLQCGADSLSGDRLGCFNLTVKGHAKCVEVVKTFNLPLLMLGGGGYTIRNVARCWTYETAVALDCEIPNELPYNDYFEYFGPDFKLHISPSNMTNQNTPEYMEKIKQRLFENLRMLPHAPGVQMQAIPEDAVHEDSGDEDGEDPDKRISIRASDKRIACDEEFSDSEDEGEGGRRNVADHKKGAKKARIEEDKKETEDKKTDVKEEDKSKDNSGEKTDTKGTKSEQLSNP
Sequence of Histone deacetylase 1 (Q13547 whole entry): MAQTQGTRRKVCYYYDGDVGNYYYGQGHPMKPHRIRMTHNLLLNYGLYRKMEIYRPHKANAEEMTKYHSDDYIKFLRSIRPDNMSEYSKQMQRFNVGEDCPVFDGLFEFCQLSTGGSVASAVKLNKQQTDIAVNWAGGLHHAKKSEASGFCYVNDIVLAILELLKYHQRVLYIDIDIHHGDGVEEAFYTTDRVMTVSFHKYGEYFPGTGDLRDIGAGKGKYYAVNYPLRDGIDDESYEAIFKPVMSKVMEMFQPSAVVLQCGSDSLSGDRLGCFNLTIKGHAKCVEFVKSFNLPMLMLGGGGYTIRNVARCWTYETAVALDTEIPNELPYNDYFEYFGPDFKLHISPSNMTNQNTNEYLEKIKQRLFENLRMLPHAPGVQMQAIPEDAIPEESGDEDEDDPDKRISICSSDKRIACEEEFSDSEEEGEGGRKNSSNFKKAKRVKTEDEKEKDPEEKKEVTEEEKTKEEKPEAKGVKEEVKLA
Sequence of Histone deacetylase 5 (Q9UQL6 whole entry): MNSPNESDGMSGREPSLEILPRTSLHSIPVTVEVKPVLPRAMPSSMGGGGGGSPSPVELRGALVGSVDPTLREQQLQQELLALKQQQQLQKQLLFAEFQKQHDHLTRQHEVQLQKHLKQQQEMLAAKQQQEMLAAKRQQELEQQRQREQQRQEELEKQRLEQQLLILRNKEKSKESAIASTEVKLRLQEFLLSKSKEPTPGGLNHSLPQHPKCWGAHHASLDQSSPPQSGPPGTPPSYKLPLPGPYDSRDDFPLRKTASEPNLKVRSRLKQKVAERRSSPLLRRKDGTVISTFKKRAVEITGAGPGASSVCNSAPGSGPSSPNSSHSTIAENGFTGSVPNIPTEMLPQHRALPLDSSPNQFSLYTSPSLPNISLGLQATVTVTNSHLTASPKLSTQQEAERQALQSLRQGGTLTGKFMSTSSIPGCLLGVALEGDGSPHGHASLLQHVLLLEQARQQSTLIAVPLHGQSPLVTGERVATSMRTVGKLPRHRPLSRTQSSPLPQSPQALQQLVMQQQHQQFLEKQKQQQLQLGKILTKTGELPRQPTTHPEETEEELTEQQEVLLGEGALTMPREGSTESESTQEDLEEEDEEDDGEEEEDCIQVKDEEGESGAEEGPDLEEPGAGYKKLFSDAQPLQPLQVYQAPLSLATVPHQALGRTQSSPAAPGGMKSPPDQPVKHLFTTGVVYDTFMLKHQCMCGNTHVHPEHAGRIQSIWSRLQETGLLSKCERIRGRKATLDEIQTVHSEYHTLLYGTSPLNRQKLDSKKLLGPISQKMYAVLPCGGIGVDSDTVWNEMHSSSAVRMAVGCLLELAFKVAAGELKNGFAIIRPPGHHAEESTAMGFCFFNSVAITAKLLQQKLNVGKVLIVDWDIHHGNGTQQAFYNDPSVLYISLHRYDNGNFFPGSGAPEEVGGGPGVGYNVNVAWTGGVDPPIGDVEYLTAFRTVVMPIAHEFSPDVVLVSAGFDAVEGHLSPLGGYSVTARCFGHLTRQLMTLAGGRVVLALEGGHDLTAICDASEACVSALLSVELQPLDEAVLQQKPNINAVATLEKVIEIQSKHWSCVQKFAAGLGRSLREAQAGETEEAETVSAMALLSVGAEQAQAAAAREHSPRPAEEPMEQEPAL

Row | Structure (SMILES) | IC50 (Histone deacetylase 4 [1]) | CLint scaled [2] | IC50 [3] | IC50 (Histone deacetylase 4 [4]) | Ratio [6] | solubility kinetic [7] | Ratio IC50 [5] | further results
1 | C[C@H](CN1CCCC(C)(C)C1)NC(=O)c1ccc(-c2noc(C(F)(F)F)n2)cc1 | 0.01 µM | 77.6 L/h/kg | 0.52 µM | 0.002 µM | 1 | 150 µM (≈ 61.6 µg/mL) | 52 | –
2 | C[C@H](CN1CCCCC1)NC(=O)c1ccc(-c2noc(C(F)(F)F)n2)cc1 | 0.07 µM | 3.96 L/h/kg | 9 µM | – | 1.6 | 157 µM (≈ 60 µg/mL) | 129 | –
3 | CCCN(CCC)C[C@@H](C)NC(=O)c1ccc(-c2noc(C(F)(F)F)n2)cc1 | – | 50 L/h/kg | 3 µM | – | – | 140 µM (≈ 55.8 µg/mL) | – | Papp [8]: 541 nm/s; IC50 (Histone deacetylase 2): 9.3 µM; Stabilty [9]: Stable; IC50 (Histone deacetylase 1): 6 µM; IC50 (Histone deacetylase 8): 2.9 µM; IC50 [10]: 6.4 µM
4 | CC(C)(CN1CCCC1)NC(=O)c1ccc(-c2noc(C(F)(F)F)n2)cc1 | 0.31 µM | – | 12 µM | 0.28 µM | – | – | 39 | –
5 | C[C@H](CN1CCCC1)NC(=O)c1ccc(-c2noc(C(F)(F)F)n2)cc1 | 0.07 µM | 3.9 L/h/kg | 10 µM | 0.01 µM | 2.2 | 178 µM (≈ 65.6 µg/mL) | 143 | –
6 | O=C(NC1(CN2CCCC2)CC1)c1ccc(-c2noc(C(F)(F)F)n2)cc1 | 0.18 µM | – | 6.4 µM | 0.04 µM | – | – | 36 | –
7 | O=C(NCCN1CCCC1)c1ccc(-c2noc(C(F)(F)F)n2)cc1 | 0.25 µM | 4.56 L/h/kg | 3.7 µM | 0.03 µM | – | 169 µM (≈ 59.9 µg/mL) | – | Papp [8]: 604 nm/s; IC50 (Histone deacetylase 2): 26 µM; IC50 [11]: 5.1 µM; IC50 (Histone deacetylase 5): 0.09 µM; IC50 (Histone deacetylase 1): 13 µM; IC50 (Histone deacetylase 8): 2.8 µM; IC50 [10]: 9.8 µM; IC50 (Histone deacetylase 9): 0.07 µM
8 | C[C@@H](CN1CCCC1)NC(=O)c1ccc(-c2noc(C(F)(F)F)n2)cc1 | 0.73 µM | – | 43 µM | 0.05 µM | – | – | 59 | –
9 | CCCN(CCC)C[C@@H](C)NC(=O)c1ccc(-c2nc(C(F)(F)F)no2)cc1 | > 50 µM | – | – | 28 µM | – | – | – | –
10 | C[C@H](CN1CCC[C@H](OC(F)F)C1)NC(=O)c1ccc(-c2noc(C(F)(F)F)n2)cc1 | 0.01 µM | 45.4 L/h/kg | 1.5 µM | 0.003 µM | 1.1 | 51 µM (≈ 22.9 µg/mL) | 150 | –

Now from value to compound, other results behind:

Row | IC50 (Histone deacetylase 4 [1]) | CLint scaled [2] | IC50 [3] | IC50 (Histone deacetylase 4 [4]) | Ratio [6] | solubility kinetic [7] | Structure (SMILES) | Ratio IC50 [5] | further results
11 | 0.06 µM | 39.7 L/h/kg | 3.6 µM | 0.02 µM | 1.2 | – | C[C@H](CN1CCC[C@@H](OC(F)F)C1)NC(=O)c1ccc(-c2noc(C(F)(F)F)n2)cc1 | 60 | –
12 | > 50 µM | – | – | > 50 µM | – | – | CCCN(CCC)C[C@@H](C)NC(=O)c1ccc(-c2noc(C)n2)cc1 | – | –
13 | 0.1 µM | 12.8 L/h/kg | 10.3 µM | 0.03 µM | 1.2 | – | C[C@H](CN1CCC(F)CC1)NC(=O)c1ccc(-c2noc(C(F)(F)F)n2)cc1 | 103 | –
14 | 1.3 µM | – | > 50 µM | 0.23 µM | – | 52 µM (≈ 21 µg/mL) | C[C@H](CN1CCC(F)(F)C1)NC(=O)c1ccc(-c2noc(C(F)(F)F)n2)cc1 | >38 | –
15 | > 50 µM | – | – | > 50 µM | – | – | CCCN(CCC)C[C@@H](C)NC(=O)c1ccc(-c2ncon2)cc1 | – | –
16 | 19 µM | – | – | 0.89 µM | – | – | CCCN(CCC)C[C@@H](C)NC(=O)c1ccc(-c2noc(C(F)F)n2)cc1 | – | –
17 | 0.38 µM | – | > 50 µM | 0.13 µM | – | 25 µM (≈ 10.5 µg/mL) | C[C@H](CN1CCC(F)(F)CC1)NC(=O)c1ccc(-c2noc(C(F)(F)F)n2)cc1 | >132 | –
18 | 0.6 µM | – | 14 µM | 0.07 µM | – | 178 µM (≈ 68.1 µg/mL) | C[C@H](CN1CCC[C@H]1C)NC(=O)c1ccc(-c2noc(C(F)(F)F)n2)cc1 | – | –
19 | 0.03 µM | 7.68 L/h/kg | 1.7 µM | 0.01 µM | 1.2 | – | C[C@H](CN1CCCCCC1)NC(=O)c1ccc(-c2noc(C(F)(F)F)n2)cc1 | 57 | –

Reference: ChEMBL document CHEMBL4680373, “Evaluation of 5-(Trifluoromethyl)-1,2,4-oxadiazole-Based Class IIa HDAC Inhibitors for Huntington's Disease” (ACS Med Chem Lett, 2021)
